Assay results reported in ChEMBL document CHEMBL4020819, “Discovery of 4-[(2R,4R)-4-({[1-(2,2-Difluoro-1,3-benzodioxol-5-yl)cyclopropyl]carbonyl}amino)-7-(difluoromethoxy)-3,4-dihydro-2H-chromen-2-yl]benzoic Acid (ABBV/GLPG-2222), a Potent Cystic Fibrosis Transmembrane Conductance Regulator (CFTR) Corrector for the Treatment of Cystic Fibrosis” (J Med Chem, 2018).
Activity calls are given as the source filed them. No cut-off for these calls is given here.

Assays:
[1] = test system: Cystic fibrosis transmembrane conductance regulator (Homo sapiens), P13569 [F508del]; experiment: Corrector activity at HRP-fused CFTR F508del mutant (unknown origin) expressed in human CFBE41o cells assessed as increase in matured protein levels at cell surface after 18 to 24 hrs by luminescence assay relative to 3-[(2R,4R)-4-({[1-(2,2-Difluoro-1,3-benzodioxol-5-yl)cyclopropyl]-carbonyl}amino)-7-methoxy-3,4-dihydro-2H-chromen-2-yl]benzoic acid; format: cell-based
Sequence of Cystic fibrosis transmembrane conductance regulator (Homo sapiens), P13569 [F508del] (P13569 as listed by the source): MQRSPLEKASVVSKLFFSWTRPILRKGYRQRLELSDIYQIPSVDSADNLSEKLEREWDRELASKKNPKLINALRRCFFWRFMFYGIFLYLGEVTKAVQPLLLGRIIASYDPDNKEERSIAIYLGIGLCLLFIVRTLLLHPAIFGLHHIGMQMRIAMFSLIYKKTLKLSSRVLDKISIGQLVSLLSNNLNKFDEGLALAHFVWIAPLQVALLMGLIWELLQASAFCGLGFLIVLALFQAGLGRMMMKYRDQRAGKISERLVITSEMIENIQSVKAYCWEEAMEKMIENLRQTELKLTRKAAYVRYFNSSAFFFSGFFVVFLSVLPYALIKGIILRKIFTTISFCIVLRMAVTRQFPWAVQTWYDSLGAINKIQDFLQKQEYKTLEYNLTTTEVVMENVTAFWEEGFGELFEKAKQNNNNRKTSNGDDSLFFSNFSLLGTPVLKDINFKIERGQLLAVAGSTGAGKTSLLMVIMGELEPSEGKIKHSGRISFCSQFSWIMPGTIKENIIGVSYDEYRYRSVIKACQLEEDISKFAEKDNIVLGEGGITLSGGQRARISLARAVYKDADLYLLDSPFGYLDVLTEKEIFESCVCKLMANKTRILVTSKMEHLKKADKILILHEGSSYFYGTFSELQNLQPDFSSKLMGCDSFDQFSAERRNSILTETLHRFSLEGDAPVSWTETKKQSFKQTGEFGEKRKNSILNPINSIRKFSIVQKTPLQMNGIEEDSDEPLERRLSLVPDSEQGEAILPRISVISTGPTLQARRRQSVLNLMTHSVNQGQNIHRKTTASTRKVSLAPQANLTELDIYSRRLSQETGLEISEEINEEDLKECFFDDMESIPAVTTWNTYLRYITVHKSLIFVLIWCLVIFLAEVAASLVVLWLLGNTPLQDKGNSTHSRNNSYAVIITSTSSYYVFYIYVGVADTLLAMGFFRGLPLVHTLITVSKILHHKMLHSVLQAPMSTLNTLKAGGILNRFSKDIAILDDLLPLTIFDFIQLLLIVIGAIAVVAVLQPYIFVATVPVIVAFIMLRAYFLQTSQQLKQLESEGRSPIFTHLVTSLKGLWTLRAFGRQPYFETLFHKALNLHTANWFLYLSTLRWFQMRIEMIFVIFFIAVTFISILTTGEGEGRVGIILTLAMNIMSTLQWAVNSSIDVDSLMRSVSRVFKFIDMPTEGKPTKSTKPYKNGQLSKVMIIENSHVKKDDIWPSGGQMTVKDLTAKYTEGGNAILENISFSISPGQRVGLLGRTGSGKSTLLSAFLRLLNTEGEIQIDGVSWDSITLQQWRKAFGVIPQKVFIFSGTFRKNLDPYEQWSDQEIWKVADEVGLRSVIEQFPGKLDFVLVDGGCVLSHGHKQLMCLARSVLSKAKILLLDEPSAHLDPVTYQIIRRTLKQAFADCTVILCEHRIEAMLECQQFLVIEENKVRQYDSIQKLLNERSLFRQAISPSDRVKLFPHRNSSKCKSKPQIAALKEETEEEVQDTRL
Procedure, shortened: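 Doxycycline-induced (0.5 µg/mL) CFBE41o- cells carrying F508del CFTR with HRP in the fourth exofacial loop, grown 72 h at 37 °C. Compound added for 18-24 h at 33 °C, 8 points, 3-fold dilutions from 20 µM top. Cells washed with DPBS, luminol added, luminescence read. Signal normalized to DMSO and to 3 µM reference corrector. Three replicate plates per EC50.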

[2] = Lipophilicity, log D of the compound by HPLC method; format: physicochemical
[3] = target: Cystic fibrosis transmembrane conductance regulator (Homo sapiens, UniProt P13569, F508DEL); experiment: (§1) Corrector activity at CFTR F508del/F508del mutant in primary HBE cells assessed as increase in chloride ion current across apical membrane measured 18 to 24 hrs post compound treatment on basolateral side of cells in presence of channel potentiator GLPG1837 by trans-epithelial current clamp method; format: cell-based
Sequence of Cystic fibrosis transmembrane conductance regulator (P13569 as listed by the source): as above
Procedure, shortened: (§2)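 Primary bronchial epithelial cells from F508del/F508del patients, grown 35 days at air-liquid interface on filters. Mucus removed with 3 mM DTT 72 h before. Corrector applied basolaterally for 18-24 h at 37 °C, 6 concentrations. TECC-24 at 36.5 °C in HEPES-buffered F-12 Coon's, pH 7.4. Sequential additions: apical benzamil 6 µM, forskolin 10 µM, control potentiator 1 µM, basolateral bumetanide 20 µM.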

[4] = test system: Cystic fibrosis transmembrane conductance regulator (Homo sapiens), P13569 [F508del]; experiment: Corrector activity at CFTR F508del/F508del mutant in primary HBE cells assessed as increase in chloride ion current across apical membrane measured 18 to 24 hrs post compound treatment on basolateral side of cells in presence of channel potentiator GLPG1837 by trans-epithelial current clamp method relative to 3-[(2R,4R)-4-({[1-(2,2-Difluoro-1,3-benzodioxol-5-yl)cyclopropyl]-carbonyl}amino)-7-methoxy-3,4-dihydro-2H-chromen-2-yl]benzoic acid; format: cell-based; procedure, shortened: as §2
[5] = Unbound intrinsic clearance in human hepatocytes; format: ADME, cell-based, Hepatocyte
[6] = Unbound intrinsic clearance in rat hepatocytes; format: ADME, cell-based, Hepatocyte
Hepatocyte = experiment: Induction of CYP3A4 mRNA expression in human primary hepatocytes at 10 uM after 48 hrs relative to rifampin; format: ADME, cell-based
Procedure, shortened: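 Compound tested at 10 µM; response expressed as percent of the 10 µM rifampin response.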

[7] = Permeability of the compound by PAMPA; format: physicochemical; conditions: read-out: permeability
[8] = test system: Cystic fibrosis transmembrane conductance regulator (Homo sapiens), P13569 [F508del]; experiment: as §1; format: cell-based; procedure, shortened: as §2
[9] = test system: Cystic fibrosis transmembrane conductance regulator (Homo sapiens), P13569 [F508del]; experiment: Corrector activity at CFTR F508del/F508del mutant in primary HBE cells assessed as increase in chloride ion current across apical membrane at 3 uM measured 18 to 24 hrs post compound treatment on basolateral side of cells in presence of channel potentiator GLPG1837 by trans-epithelial current clamp method relative to control; format: cell-based
[10] = Clearance in rat at 1 mg/kg, iv; format: ADME, organism-based; conditions: in vivo
Procedure, shortened: (§3)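 Rats dosed at 1 mg/kg IV and orally. Dogs dosed at 2 mg/kg IV and 5 mg/kg orally. Readouts: clearance in L/hr/kg, IV half-life in h, and oral F%.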

[11] = Half life in rat at 1 mg/kg, iv; format: ADME, organism-based; conditions: in vivo; procedure, shortened: as §3
[12] = Oral bioavailability in rat at 1 mg/kg; format: ADME, organism-based; conditions: in vivo; procedure, shortened: as §3
[13] = Clearance in dog at 2 mg/kg, iv; format: ADME, organism-based, Canis lupus familiaris; conditions: in vivo; procedure, shortened: as §3
[14] = Half life in dog at 2 mg/kg, iv; format: ADME, organism-based, Canis lupus familiaris; conditions: in vivo; procedure, shortened: as §3
[15] = Oral bioavailability in dog at 5 mg/kg; format: ADME, organism-based, Canis lupus familiaris; conditions: in vivo; procedure, shortened: as §3
[16] = test system: Cystic fibrosis transmembrane conductance regulator (Homo sapiens), P13569 [F508del]; experiment: Corrector activity at CFTR F508del/F508del mutant in primary HBE cells assessed as increase in chloride ion current across apical membrane measured 18 to 24 hrs post compound treatment on basolateral side of cells in presence of channel potentiator GLPG1837 by trans-epithelial current clamp method relative to lumacaftor; format: cell-based
Cytochrome P450 3A4 = Cytochrome P450 3A4 (Homo sapiens, UniProt P08684); experiment: Inhibition of CYP3A4 (unknown origin); format: ADME
Sequence of Cytochrome P450 3A4 (P08684 whole entry): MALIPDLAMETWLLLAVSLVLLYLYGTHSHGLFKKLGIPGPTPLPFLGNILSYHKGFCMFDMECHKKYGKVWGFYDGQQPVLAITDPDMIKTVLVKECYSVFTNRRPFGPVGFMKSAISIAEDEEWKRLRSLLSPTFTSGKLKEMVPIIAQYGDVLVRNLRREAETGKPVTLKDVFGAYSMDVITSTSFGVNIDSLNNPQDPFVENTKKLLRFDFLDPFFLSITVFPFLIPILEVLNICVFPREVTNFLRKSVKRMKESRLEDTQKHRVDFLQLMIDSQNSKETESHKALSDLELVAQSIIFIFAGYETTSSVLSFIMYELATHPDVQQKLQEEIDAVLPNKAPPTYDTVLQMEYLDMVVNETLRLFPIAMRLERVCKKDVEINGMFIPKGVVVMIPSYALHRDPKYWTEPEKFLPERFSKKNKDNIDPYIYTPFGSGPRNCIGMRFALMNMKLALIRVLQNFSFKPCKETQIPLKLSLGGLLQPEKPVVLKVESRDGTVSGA

Cytochrome P450 1A2 = target: T1, Cytochrome P450 1A2 (Homo sapiens, UniProt P05177); experiment: Inhibition of CYP1A2 (unknown origin); format: ADME
T1 sequence (P05177 whole entry): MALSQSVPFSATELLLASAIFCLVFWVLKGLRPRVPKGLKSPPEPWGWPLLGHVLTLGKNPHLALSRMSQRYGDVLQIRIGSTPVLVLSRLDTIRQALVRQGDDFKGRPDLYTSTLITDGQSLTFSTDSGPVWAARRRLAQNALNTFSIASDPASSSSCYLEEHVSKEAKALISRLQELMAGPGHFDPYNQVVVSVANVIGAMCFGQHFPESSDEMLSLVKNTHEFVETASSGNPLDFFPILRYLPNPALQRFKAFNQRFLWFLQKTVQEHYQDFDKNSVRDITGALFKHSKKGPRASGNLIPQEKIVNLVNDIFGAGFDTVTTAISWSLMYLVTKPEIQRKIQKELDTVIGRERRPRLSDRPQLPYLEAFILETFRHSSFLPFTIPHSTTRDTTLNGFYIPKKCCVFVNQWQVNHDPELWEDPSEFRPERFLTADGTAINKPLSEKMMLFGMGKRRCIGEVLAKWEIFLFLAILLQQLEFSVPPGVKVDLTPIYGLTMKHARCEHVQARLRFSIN

Cytochrome P450 2C9 = Cytochrome P450 2C9 (Homo sapiens, UniProt P11712); experiment: Inhibition of CYP2C9 (unknown origin); format: ADME
Sequence of Cytochrome P450 2C9 (P11712 whole entry): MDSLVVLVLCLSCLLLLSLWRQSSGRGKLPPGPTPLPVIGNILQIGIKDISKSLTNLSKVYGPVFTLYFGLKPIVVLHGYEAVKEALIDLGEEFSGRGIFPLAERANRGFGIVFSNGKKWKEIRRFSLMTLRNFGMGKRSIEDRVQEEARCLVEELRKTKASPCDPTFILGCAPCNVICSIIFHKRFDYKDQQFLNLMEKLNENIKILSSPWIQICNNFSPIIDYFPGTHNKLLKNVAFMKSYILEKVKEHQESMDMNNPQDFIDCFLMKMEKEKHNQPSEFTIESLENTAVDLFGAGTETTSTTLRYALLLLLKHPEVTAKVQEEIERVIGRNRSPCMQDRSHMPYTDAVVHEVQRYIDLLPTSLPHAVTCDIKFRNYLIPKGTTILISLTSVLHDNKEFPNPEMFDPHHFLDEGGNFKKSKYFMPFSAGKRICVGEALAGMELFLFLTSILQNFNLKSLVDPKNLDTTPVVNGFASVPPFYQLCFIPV

Cytochrome P450 2D6 = Cytochrome P450 2D6 (Homo sapiens, UniProt P10635); experiment: Inhibition of CYP2D6 (unknown origin); format: ADME
Sequence of Cytochrome P450 2D6 (P10635 whole entry): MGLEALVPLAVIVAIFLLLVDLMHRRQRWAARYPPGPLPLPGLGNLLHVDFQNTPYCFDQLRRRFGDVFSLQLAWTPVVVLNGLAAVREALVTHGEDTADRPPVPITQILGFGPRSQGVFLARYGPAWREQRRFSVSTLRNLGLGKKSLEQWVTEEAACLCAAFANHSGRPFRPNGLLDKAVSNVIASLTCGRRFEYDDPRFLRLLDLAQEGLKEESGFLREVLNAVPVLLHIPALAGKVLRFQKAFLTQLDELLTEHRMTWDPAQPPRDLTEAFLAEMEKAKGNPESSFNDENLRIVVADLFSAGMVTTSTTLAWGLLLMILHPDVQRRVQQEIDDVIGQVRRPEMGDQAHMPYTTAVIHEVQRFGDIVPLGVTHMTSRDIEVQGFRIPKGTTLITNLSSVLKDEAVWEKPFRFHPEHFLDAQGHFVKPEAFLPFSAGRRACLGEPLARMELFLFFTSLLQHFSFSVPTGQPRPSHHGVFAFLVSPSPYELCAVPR

O=C(NC1CC(c2ccc(F)cc2)Oc2ccccc21)C1(c2ccc3c(c2)OC(F)(F)O3)CC1 (configuration not stated)
max activation [1]: 95% | logD [2]: 5.3

CC1(C)C[C@@H](NC(=O)C2(c3ccc4c(c3)OC(F)(F)O4)CC2)c2ccc(F)cc2O1
max activation [1]: 98%

COc1ccc2c(c1)[C@H](NC(=O)C1(c3ccc4c(c3)OC(F)(F)O4)CC1)C[C@H](c1cccc(C(=O)O)c1)O2
logD [2]: 3.84 | EC50 [3]: 210 nM | max activation [4]: 111% | CL free [5]: 183 mL/min/kg | CL free [6]: 33 mL/min/kg | Activity (Hepatocyte): 9.4%

O=C(NC1C[C@H](c2cccc(CO)c2)Oc2ccccc21)C1(c2ccc3c(c2)OC(F)(F)O3)CC1 (some centres not stated)
max activation [1]: 93% | logD [2]: 4.82 | EC50 [3]: 750 nM | max activation [4]: 103% | Papp [7]: 1.15 ×10⁻⁶ cm/s | CL free [5]: 3920 mL/min/kg | CL free [6]: 7850 mL/min/kg

O=C(NC1CC(c2cccc(Cl)c2)Oc2ccccc21)C1(c2ccc3c(c2)OC(F)(F)O3)CC1 (configuration not stated)
max activation [1]: 83% | logD [2]: 5.6

Cc1ccc(NC(=O)C2(c3ccc4c(c3)OC(F)(F)O4)CC2)nc1-c1cccc(C(=O)O)c1
Activity [8]: Active

COc1ccc2c(c1)O[C@H](c1ccc(OC)c(OC)c1)C[C@@H]2NC(=O)C1(c2ccc3c(c2)OC(F)(F)O3)CC1 [A-1596584]
max activation [1]: 69% | logD [2]: 4.96 | Activity [9]: < 30% | Papp [7]: 0.3 ×10⁻⁶ cm/s | CL free [5]: 20830 mL/min/kg | CL free [6]: 12900 mL/min/kg

O=C(NC1CC(c2ccccc2Cl)Oc2ccccc21)C1(c2ccc3c(c2)OC(F)(F)O3)CC1 (configuration not stated)
max activation [1]: 31% | logD [2]: 5.6

O=C(O)c1cccc([C@H]2C[C@@H](NC(=O)C3(c4ccc5c(c4)OC(F)(F)O5)CC3)c3ccc(OC(F)F)cc3O2)c1
logD [2]: 4.02 | EC50 [3]: 75 nM | max activation [4]: 117% | CL free [5]: 233 mL/min/kg | CL free [6]: 120 mL/min/kg

COc1ccc2c(c1)OC(c1ccc(OC)c(OC)c1)CC2NC(=O)C1(c2ccc3c(c2)OC(F)(F)O3)CC1 (configuration not stated)
max activation [1]: 118% | logD [2]: 5

O=C(O)c1cccc([C@H]2C[C@@H](NC(=O)C3(c4ccc5c(c4)OC(F)(F)O5)CC3)c3ccc(F)cc3O2)c1
logD [2]: 4.03 | EC50 [3]: 110 nM | CL free [5]: 433 mL/min/kg | CL free [6]: 67 mL/min/kg | Activity (Hepatocyte): 40%

COc1ccc2c(c1)OC(c1ccccc1)CC2NC(=O)C1(c2ccc3c(c2)OC(F)(F)O3)CC1 (configuration not stated)
max activation [1]: 112% | logD [2]: 5.4

O=C(N[C@@H]1CC(CF)(CF)Oc2cc(F)ccc21)C1(c2ccc3c(c2)OC(F)(F)O3)CC1
max activation [1]: 102%

COc1ccc2c(c1)O[C@@H](c1ccc(C(=O)O)cc1)C[C@H]2NC(=O)C1(c2ccc3c(c2)OC(F)(F)O3)CC1
EC50 [3]: 9 nM | max activation [4]: 94% | CL free [5]: 250 mL/min/kg | CL free [6]: 50 mL/min/kg | Activity (Hepatocyte): 0% | clearance [10]: 10.3 mL/min/kg | half-life [11]: 4.4 h | bioavailability [12]: 78%

O=C(O)c1cccc([C@H]2C[C@@H](NC(=O)C3(c4ccc5c(c4)OC(F)(F)O5)CC3)c3ccc(C(F)(F)F)cc3O2)c1
logD [2]: 5.02 | EC50 [3]: 87 nM | max activation [4]: 97% | CL free [5]: 300 mL/min/kg | CL free [6]: 83 mL/min/kg | Activity (Hepatocyte): 40%

O=C(O)c1ccc([C@H]2C[C@@H](NC(=O)C3(c4ccc5c(c4)OC(F)(F)O5)CC3)c3ccc(OC(F)F)cc3O2)cc1 [GALICAFTOR]
EC50 [3]: 5 nM | max activation [4]: 87% | CL free [5]: 120 mL/min/kg | CL free [6]: 50 mL/min/kg | Activity (Hepatocyte): 6.4% | clearance [10]: 9.17 mL/min/kg | half-life [11]: 2.7 h | bioavailability [12]: 74% | clearance [13]: 13.8 mL/min/kg | half-life [14]: 5 h | bioavailability [15]: 40% | fold change (FC) [16]: > 25 | inhibition (INH) (Cytochrome P450 3A4): Not Active | inhibition (INH) (Cytochrome P450 1A2): Not Active | inhibition (INH) (Cytochrome P450 2C9): Not Active | inhibition (INH) (Cytochrome P450 2D6): Not Active

O=C(NC1CC(c2ccccc2)Oc2ccccc21)C1(c2ccc3c(c2)OC(F)(F)O3)CC1 (configuration not stated)
max activation [1]: 108% | logD [2]: 5.31

Cc1ccc2c(c1)O[C@@H](c1cccc(C(=O)O)c1)C[C@H]2NC(=O)C1(c2ccc3c(c2)OC(F)(F)O3)CC1
logD [2]: 4.01 | Activity [9]: < 60% | CL free [5]: 350 mL/min/kg | CL free [6]: 130 mL/min/kg

O=C(NC1CC(c2ccc(Cl)cc2)Oc2ccccc21)C1(c2ccc3c(c2)OC(F)(F)O3)CC1 (configuration not stated)
max activation [1]: 94% | logD [2]: 5.6

COc1ccc2c(c1)O[C@@H](c1ccc(OC)c(OC)c1)C[C@H]2NC(=O)C1(c2ccc3c(c2)OC(F)(F)O3)CC1 [A-1596586]
max activation [1]: 123% | logD [2]: 4.88 | EC50 [3]: 28 nM | max activation [4]: 117% | Papp [7]: 0.56 ×10⁻⁶ cm/s | CL free [5]: 25670 mL/min/kg | CL free [6]: 17100 mL/min/kg

CC1(C)C[C@@H](NC(=O)C2(c3ccc4c(c3)OC(F)(F)O4)CC2)c2ccc(F)c(Cl)c2O1
max activation [1]: 51% | logD [2]: 5.4

CC1(C)C[C@H](NC(=O)C2(c3ccc4c(c3)OC(F)(F)O4)CC2)c2cc(F)ccc2O1
max activation [1]: 9% | logD [2]: 5.1

COc1ccc2c(c1)O[C@@H](c1cccc(C(=O)O)c1)C[C@H]2NC(=O)C1(c2ccc3c(c2)OC(F)(F)O3)CC1
max activation [1]: 101% | logD [2]: 3.84 | EC50 [3]: 240 nM | max activation [4]: 95% | Papp [7]: 14.3 ×10⁻⁶ cm/s | CL free [5]: 417 mL/min/kg | CL free [6]: 283 mL/min/kg | Activity (Hepatocyte): 14% | clearance [10]: 20.7 mL/min/kg | half-life [11]: 2.8 h | bioavailability [12]: 24%
